Calls of active or inactive are those of the source. No cut-off for these calls is given here.
Experiments:
NCI-H522 [1] = experiment: Cytotoxicity against human NCI-H522 cells assessed as reduction in cell viability incubated for 3 days by methylene blue staining based analysis; type: functional; details: NCI-H522, 72 h
[2] = Selectivity ratio of IC50 for human HCT-116 cells to IC50 for human NCI-H522 cells by methylene blue staining based analysis; type: functional
NCI-H522 [3] = experiment: Cytotoxicity against human NCI-H522 cells assessed as reduction in cell survival at 4.5 uM incubated for 3 days in presence of ferroptosis inhibitor, liproxstatin-1 by methylene blue staining based analysis; type: functional; details: time 3.0 day
Procedure, shortened: (§1)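 NCI-H522 cells seeded at 25×10³/well (n=3), adhered overnight, then exposed to compound with or without liproxstatin-1 (0.25 μM). After 3 days, methylene blue staining with HCl elution and A668. Results given as % relative to DMSO control, mean ± SD, n=3, one-way ANOVA. Fold change is IC50 (with liproxstatin-1)/IC50 (alone).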

HCT-116 = experiment: Cytotoxicity against human HCT-116 cells assessed as reduction in cell viability incubated for 3 days by methylene blue staining based analysis; type: functional; details: HCT-116, 72 h
NCI-H522 [4] = experiment: Induction of lipid peroxidation in human NCI-H522 cells assessed as increase in C11-BODIPY oxidation at 10 uM incubated for 3 hrs by flow cytometry; type: functional, cell-based
Procedure, shortened: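 NCI-H522 cells at ~70% density, plated overnight, treated with compound or DMSO together with C11-BODIPY 581/591 (1 μM) for 3 h or 6 h. Cells then PBS-washed, trypsinised, resuspended in PBS with 2% FBS and read by flow cytometry, preferably 20*10³ cells. Oxidation compared with DMSO treatment.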

NCI-H522 [5] = experiment: Induction of lipid peroxidation in human NCI-H522 cells assessed as increase in C11-BODIPY oxidation at 10 uM incubated for 6 hrs by flow cytometry; type: functional, cell-based
Procedure, shortened: (§2)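 NCI-H522 cells (~70% density) plated in dishes overnight, then treated with compound or DMSO plus C11-BODIPY 581/591 (1 μM) added at treatment. After 3 h or 6 h, cells washed, trypsinized, resuspended in PBS with 2% FBS and analysed by flow cytometry (preferably 20×10³ cells). Oxidation compared with DMSO treatment.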

NCI-H522 [6] = experiment: Cytotoxicity against human NCI-H522 cells assessed as time required to cause 50% irreversible cell death treated with compound followed by washing for every 30 mins for 6 hrs by methylene blue staining based analysis; type: functional
Procedure, shortened: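 NCI-H522 cells, 5*10³/well (n=3), plated overnight, then treated with compound or DMSO. Wells washed immediately after treatment and then at 30-min intervals up to 6 h; last wells not washed. Methylene blue in 50% ethanol fix/stain 30 min RT, dye dissolved in 0.1N HCl, A668. Each point taken as % survival of matching DMSO-treated cells.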

[7] = Cytotoxicity against human WI-38 cells assessed as reduction in cell viability incubated for 3 days by methylene blue staining based analysis; type: toxicity
U2OS = experiment: Cytotoxicity against human U2OS cells assessed as reduction in cell viability incubated for 3 days by methylene blue staining based analysis; type: functional; details: 72 h
[8] = Cytotoxicity against mouse MEF cells assessed as reduction in cell viability incubated for 3 days by methylene blue staining based analysis; type: toxicity
[9] = Ratio of IC50 for cytotoxicity against human NCI-H522 cells in presence of ferroptosis inhibitor, liproxstatin-1 to IC50 for cytotoxicity against human NCI-H522 cells; type: functional
Procedure, shortened: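 NCI-H522 cells, 25*10³/well (n=3), plated overnight, treated with compound with or without Liproxstatin-1 (0.25 μM). After 3 days, methylene blue in 50% ethanol fix/stain 30 min RT, dye dissolved in 0.1N HCl, A668. Fold change = IC₅₀ with Liproxstatin-1 / IC₅₀ without.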

MDA-MB-468 = experiment: Cytotoxicity against human MDA-MB-468 cells assessed as reduction in cell viability incubated for 3 days by methylene blue staining based analysis; type: functional; details: MDA-MB-468, 72 h
MDA-MB-231 = experiment: Cytotoxicity against human MDA-MB-231 cells assessed as reduction in cell viability incubated for 3 days by methylene blue staining based analysis; type: functional; details: MDA-MB-231, 72 h
NCI-H522 [10] = experiment: Cytotoxicity against human NCI-H522 cells assessed as reduction in cell viability incubated for 3 days in presence of ferroptosis inhibitor, liproxstatin-1 by methylene blue staining based analysis; type: functional; details: NCI-H522, 72 h; procedure, shortened: as §1
HeLa = experiment: Cytotoxicity against human HeLa cells assessed as reduction in cell viability incubated for 3 days by methylene blue staining based analysis; type: functional; details: 72 h
HT-1080 = experiment: Cytotoxicity against human HT-1080 cells assessed as reduction in cell viability incubated for 3 days by methylene blue staining based analysis; type: functional; details: HT-1080, 72 h
NCI-H522 [11] = experiment: Induction of lipid peroxidation in human NCI-H522 cells assessed as increase in C11-BODIPY oxidation at 20 uM incubated for 6 hrs by flow cytometry; type: functional, cell-based; procedure, shortened: as §2
NCI-H522 [12] = experiment: Induction of lipid peroxidation in human NCI-H522 cells assessed as increase in C11-BODIPY oxidation at 40 uM incubated for 6 hrs by flow cytometry; type: functional, cell-based; procedure, shortened: as §2
NCI-H522 [13] = experiment: Induction of lipid peroxidation in human NCI-H522 cells assessed as increase in C11-BODIPY oxidation at 5 uM incubated for 3 hrs by flow cytometry; type: functional, cell-based; procedure, shortened: as §2
NCI-H522 [14] = experiment: Induction of lipid peroxidation in human NCI-H522 cells assessed as increase in C11-BODIPY oxidation at 5 uM incubated for 6 hrs by flow cytometry; type: functional, cell-based; procedure, shortened: as §2
NCI-H522 [15] = experiment: Cytotoxicity against human NCI-H522 cells assessed as reduction in cell survival at 2 uM incubated for 3 days in presence of ferroptosis inhibitor, liproxstatin-1 by methylene blue staining based analysis; type: functional; details: time 3.0 day; procedure, shortened: as §1
NCI-H522 [16] = experiment: Induction of lipid peroxidation in human NCI-H522 cells assessed as increase in C11-BODIPY oxidation at 30 uM incubated for 6 hrs by flow cytometry; type: functional, cell-based; procedure, shortened: as §2

| Structure (SMILES) | IC50 (NCI-H522 [1]) | Ratio IC50 [2] | IC50 (HCT-116) | further results |
| --- | --- | --- | --- | --- |
| C=Cc1nc2ccccc2n1C | 2.34 µM | 4.05 | 9.5 µM | Activity (NCI-H522 [3]): Active |
| C=Cc1nc2ccccc2s1 | > 40 µM |  | > 40 µM |  |
| C=Cc1csc(Br)n1 | > 40 µM |  | > 40 µM |  |
| CC#Cc1nc2ccccc2s1 | > 40 µM |  | > 40 µM |  |
| Ic1nc2ccccc2s1 | > 40 µM |  | > 40 µM |  |
| Cn1c(Br)nc2ccccc21 | > 40 µM |  | > 40 µM |  |
| Ic1nc2ccccc2o1 | 11.7 µM | 3.41 | > 40 µM |  |
| C#Cc1nc2ccccc2[se]1 | 2.17 µM | 11.5 | 25 µM | Activity (NCI-H522 [4]): Active |
| Ic1nc2ccccc2[se]1 | > 40 µM |  | > 40 µM |  |
| C#Cc1nc2ccccc2o1 | 1.26 µM | 9.12 | 11.6 µM | Activity (NCI-H522 [5]): Active |
| CCOC(=O)c1csc(C#Cc2ccccc2)n1 | > 40 µM |  | > 40 µM |  |
| COC(=O)c1ccc([C@H]2c3[nH]c4ccccc4c3CC(C(=O)OC)N2C(=O)CCl)cc1 (some centres undefined) |  |  |  | IT50 (NCI-H522 [6]): 1.33 h |
| Cc1onc(C(=O)N2CCN(C(c3ccc(Cl)cc3)c3ccc(Cl)cc3)CC2)c1[N+](=O)[O-] | 0.044 µM |  | > 1 µM | IC50 at 3 days [7]: 0.06 µM; IC50 (U2OS): 0.822 µM; IC50 at 3 days [8]: 0.016 µM; Ratio IC50 [9]: 784.431; IC50 (MDA-MB-468): 0.066 µM; IC50 (MDA-MB-231): 0.02 µM; IC50 (NCI-H522 [10]): 34.5 µM; IC50 (HeLa): 0.253 µM; IC50 (HT-1080): 0.022 µM |
| C#Cc1sc(-c2ccc(F)cc2)nc1C(=O)OCC | 3.53 µM | 11.33 | > 40 µM | Activity (NCI-H522 [11]): Active |
| N#Cc1nccs1 | > 40 µM |  | > 40 µM |  |
| Cn1cnc2ccccc21 | > 40 µM |  | > 40 µM |  |
| CC#CC1=Nc2ccccc2C(C)(C)O1 | 8.4 µM | >4.76 | > 40 µM | Activity (NCI-H522 [12]): Active |
| C#Cc1nc(C(=O)Nc2ccc(OC)cc2)cs1 | 0.67 µM | 12.52 | 8.39 µM | Activity (NCI-H522 [13]): Active |
| C#Cc1nc(C(=O)OCC)cs1 | 2.67 µM | >14.98 | > 40 µM | Activity (NCI-H522 [11]): Active |
| C#Cc1nc(C(=O)Nc2ccc(Cl)cc2)cs1 | 0.54 µM | 29.4 | 15.9 µM | Activity (NCI-H522 [14]): Active |
| Brc1nc2ccccc2s1 | > 40 µM |  | > 40 µM |  |
| C=Cc1nc2ccccc2o1 | > 40 µM |  | > 40 µM |  |
| CC#Cc1nc(C(=O)OCC)cs1 | > 40 µM |  | > 40 µM |  |
| Brc1nc2ccccc2o1 | > 40 µM |  | > 40 µM |  |
| C=Cc1nc2ccccc2[se]1 | 12.2 µM | >3.27 | > 40 µM |  |
| C#CCNC(=O)c1csc(Br)n1 | > 40 µM |  | > 40 µM |  |

| Structure (SMILES) | IC50 (NCI-H522 [1]) | Ratio IC50 [2] | IC50 (HCT-116) | further results |
| --- | --- | --- | --- | --- |
| C#Cc1nc(C(=O)N2CCN(c3ccc(Cl)cc3)CC2)cs1 | 0.028 µM |  |  |  |
| C#Cc1nc(C(=O)N2CCN(c3ccc(F)cc3)CC2)cs1 | 0.064 µM |  |  |  |
| C#Cc1nc(/C=C/C(=O)Nc2ccc(Cl)cc2)cs1 | 0.37 µM | 62.64 | 23.2 µM | Activity (NCI-H522 [13]): Active |
| c1ccc2[se]cnc2c1 | > 40 µM |  | > 40 µM |  |
| C#CC(=O)N1CCN(C(c2ccc(Cl)cc2)c2ccc(Cl)cc2)CC1 | 1.13 µM |  | 3.8 µM | IC50 at 3 days [7]: 0.5 µM; IC50 (U2OS): 0.638 µM; IC50 at 3 days [8]: 0.082 µM; Ratio IC50 [9]: 2.55; IC50 (MDA-MB-468): 0.065 µM; IC50 (MDA-MB-231): 0.038 µM; IC50 (NCI-H522 [10]): 2.88 µM; IC50 (HeLa): 0.303 µM; IC50 (HT-1080): 0.376 µM |
| c1ccc2ocnc2c1 [BENZO[D]OXAZOLE] | > 40 µM |  | > 40 µM |  |
| C#Cc1nc(C(=O)Nc2ccccc2)cs1 | 0.66 µM | 7.39 | 4.88 µM | Activity (NCI-H522 [13]): Active |
| C#Cc1nc(/C=C/C(=O)N2CCN(C(c3ccc(Cl)cc3)c3ccc(Cl)cc3)CC2)cs1 | 0.006 µM |  |  |  |
| Brc1nc2ccccc2[se]1 | > 40 µM |  | > 40 µM |  |
| C#Cc1nc(C(=O)N2CCN(c3ccc(C(F)(F)F)cc3)CC2)cs1 | 0.037 µM |  |  |  |
| C=Cc1nc(C(=O)OCC)cs1 | > 40 µM |  | > 40 µM |  |
| C#Cc1ccccn1 | > 40 µM |  | > 40 µM |  |
| C#Cc1csc(Br)n1 | > 40 µM |  | > 40 µM |  |
| C#CC1=Nc2ccccc2C(C)(C)O1 | 0.89 µM | 6.3 | 5.61 µM | Activity (NCI-H522 [14]): Active |
| C#Cc1nccs1 | > 40 µM |  | > 40 µM |  |
| c1ccc2scnc2c1 [BENZO[D]THIAZOLE] | > 40 µM |  | > 40 µM |  |
| C#CCNC(=O)c1cscn1 | > 40 µM |  | > 40 µM |  |
| O=C(CCl)N1CCN(C(c2ccc(Cl)cc2)c2ccc(Cl)cc2)CC1 | 0.752 µM |  | 1.64 µM | IC50 at 3 days [7]: 1.74 µM; IC50 (U2OS): 1.71 µM; IC50 at 3 days [8]: 0.352 µM; Ratio IC50 [9]: 4.12; IC50 (MDA-MB-468): 1.75 µM; IC50 (MDA-MB-231): 0.494 µM; IC50 (NCI-H522 [10]): 3.1 µM; IC50 (HeLa): 2.11 µM; IC50 (HT-1080): 0.302 µM |
| Cn1c(I)nc2ccccc21 | 1.02 µM | 17.16 | 17.5 µM | Activity (NCI-H522 [15]): Active |
| C=Cc1sc(-c2ccc(F)cc2)nc1C(=O)OCC | > 40 µM |  | > 40 µM |  |
| C#Cc1ncccn1 | > 40 µM |  | > 40 µM |  |
| C#Cc1nc2ccccc2n1C | 8.14 µM | 2.37 | 19.4 µM | Activity (NCI-H522 [12]): Active |
| C#CCNC1CCC(c2csc(C#C)n2)=C1C (centres undefined) | 2.51 µM |  | > 40 µM | Activity (NCI-H522 [11]): Active |
| C#Cc1nc(C(=O)N2CCN(CC)CC2)cs1 | > 1 µM |  |  |  |
| C#Cc1nc(-c2ccccc2)cs1 | 5.65 µM | >7.07 | > 40 µM | Activity (NCI-H522 [16]): Active |
